Results published in ChEMBL document CHEMBL5335771, “Thioxanthenone-based derivatives as multitarget therapeutic leads for Alzheimer's disease” (Eur J Med Chem, 2023).
Active and inactive are the calls of the source. The calls are words filed in the database; no cut-off is given here.

Tests used:
[1] = tested on: SH-SY5Y; assay: Neuroprotective activity against okadaic acid-induced cytotoxicity in human SH-SY5Y cells assessed as increase in cell viability at 0.1 to 10 uM incubated for 24 hrs by MTT assay; assay type: functional, cell-based; settings: dose 0.1-10 µM
Outline: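 SH-SY5Y cells grown in DMEM with 10% FBS and plated at 4.5×10^4 cells/well. Incubated 24 h at 37 °C, 5% CO2 with compound (0.1–50 μM) plus okadaic acid 100 nM. Viability by MTT, expressed as % of untreated cells; estradiol and PD38 as positive controls. Mean ± SD of three independent experiments; ANOVA with Dunnett's test.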

[2] = Cytotoxicity against mouse brain Primary embryonic cortical cell assessed as cell death at 5 uM incubated for 2 hrs by propidium iodide dye based spectrofluorometric analysis relative to control; assay type: toxicity
Outline: (§1)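 Primary cortical cultures from E16.5 mouse embryo brains, trypsinized, plated on poly-D-lysine, grown in Neurobasal with glutamine, glucose, 5% horse serum and B27; compounds added at 4 DIV. Propidium iodide 30 μM; baseline F1 read 1 h after PI; ex 530/em 645 nm. Fmax after digitonin permeabilization. % death = 100×(Fn−F1)/(Fmax−F1); mean of three independent experiments.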

[3] = Cytotoxicity against mouse brain Primary embryonic cortical cell assessed as cell death at 2.5 uM incubated for 24 hrs by propidium iodide dye based spectrofluorometric analysis relative to control; assay type: toxicity; outline: as §1
[4] = Cytotoxicity against mouse brain Primary embryonic cortical cell assessed as cell death at 2.5 uM incubated for 3 hrs by propidium iodide dye based spectrofluorometric analysis relative to control; assay type: toxicity; outline: as §1
[5] = molecular target: Cholinesterase (Equus caballus, UniProt P81908); assay: Inhibition of equine serum BChE using butyrylthiocholine iodide as substrate preincubated for 20 mins followed by substrate addition by DTNB reagent based Ellman's method; assay type: cell-free
[6] = Cytotoxicity against mouse brain Primary embryonic cortical cell assessed as cell death at 10 uM incubated for 1 hr by propidium iodide dye based spectrofluorometric analysis relative to control; assay type: toxicity; outline: as §1
[7] = Cytotoxicity against mouse brain Primary embryonic cortical cell assessed as cell death at 30 uM incubated for 5 hrs by propidium iodide dye based spectrofluorometric analysis relative to control; assay type: toxicity; outline: as §1
[8] = Cytotoxicity against mouse brain Primary embryonic cortical cell assessed as cell death at 2.5 uM incubated for 6 hrs by propidium iodide dye based spectrofluorometric analysis relative to control; assay type: toxicity; outline: as §1
[9] = molecular target: Microtubule-associated protein tau (Homo sapiens, UniProt P10636); assay: Inhibition of tau (unknown origin) aggregation expressed in Escherichia coli BL21 (DE3)
Outline: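 E. coli BL21(DE3) carrying pTARA (T7 RNA polymerase under PBAD) and pRKT42 (four-repeat tau) grown at 37 °C in M9 with 0.5% glucose, antibiotics and 250 μM ThS to OD600 0.6. […] ThS fluorescence ex 430/em 485 nm, normalized to tau-expressing cells (100%) and non-expressing cells (0%); OD600 checked for growth.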

[10] = Cytotoxicity against mouse brain Primary embryonic cortical cell assessed as cell death at 10 uM incubated for 72 hrs by propidium iodide dye based spectrofluorometric analysis relative to control; assay type: toxicity; outline: as §1
[11] = molecular target: Acetylcholinesterase (Homo sapiens, UniProt P22303); assay: Inhibition of human recombinant AChE using acetylthiocholine iodide as substrate preincubated for 20 mins followed by substrate addition by DTNB reagent based Ellman's method
[12] = Cytotoxicity against mouse brain Primary embryonic cortical cell assessed as cell death at 30 uM incubated for 3 hrs by propidium iodide dye based spectrofluorometric analysis relative to control; assay type: toxicity; outline: as §1
[13] = Cytotoxicity against mouse brain Primary embryonic cortical cell assessed as cell death at 2.5 uM incubated for 4 hrs by propidium iodide dye based spectrofluorometric analysis relative to control; assay type: toxicity; outline: as §1
[14] = Cytotoxicity against mouse brain Primary embryonic cortical cell assessed as cell death at 2.5 uM incubated for 48 hrs by propidium iodide dye based spectrofluorometric analysis relative to control; assay type: toxicity; outline: as §1
[15] = Cytotoxicity against mouse brain Primary embryonic cortical cell assessed as cell death at 10 uM incubated for 5 hrs by propidium iodide dye based spectrofluorometric analysis relative to control; assay type: toxicity; outline: as §1
[16] = Cytotoxicity against mouse brain Primary embryonic cortical cell assessed as cell death at 30 uM incubated for 24 hrs by propidium iodide dye based spectrofluorometric analysis relative to control; assay type: toxicity; outline: as §1
[17] = Cytotoxicity against mouse brain Primary embryonic cortical cell assessed as cell death at 2.5 uM incubated for 1 hr by propidium iodide dye based spectrofluorometric analysis relative to control; assay type: toxicity; outline: as §1
[18] = Cytotoxicity against mouse brain Primary embryonic cortical cell assessed as cell death at 30 uM incubated for 6 hrs by propidium iodide dye based spectrofluorometric analysis relative to control; assay type: toxicity; outline: as §1
[19] = Cytotoxicity against mouse brain Primary embryonic cortical cell assessed as cell death at 30 uM incubated for 72 hrs by propidium iodide dye based spectrofluorometric analysis relative to control; assay type: toxicity; outline: as §1
[20] = Cytotoxicity against mouse brain Primary embryonic cortical cell assessed as cell death at 5 uM incubated for 6 hrs by propidium iodide dye based spectrofluorometric analysis relative to control; assay type: toxicity; outline: as §1
[21] = molecular target: Acetylcholinesterase (Electrophorus electricus, UniProt O42275); assay: Inhibition of electric eel AChE using acetylthiocholine iodide as substrate preincubated for 20 mins followed by substrate addition by DTNB reagent based Ellman's method
[22] = Cytotoxicity against mouse brain Primary embryonic cortical cell assessed as cell death at 2.5 uM incubated for 72 hrs by propidium iodide dye based spectrofluorometric analysis relative to control; assay type: toxicity; outline: as §1
[23] = Cytotoxicity against mouse brain Primary embryonic cortical cell assessed as cell death at 5 uM incubated for 72 hrs by propidium iodide dye based spectrofluorometric analysis relative to control; assay type: toxicity; outline: as §1
[24] = Cytotoxicity against mouse brain Primary embryonic cortical cell assessed as cell death at 10 uM incubated for 6 hrs by propidium iodide dye based spectrofluorometric analysis relative to control; assay type: toxicity; outline: as §1
[25] = Cytotoxicity against mouse brain Primary embryonic cortical cell assessed as cell death at 5 uM incubated for 5 hrs by propidium iodide dye based spectrofluorometric analysis relative to control; assay type: toxicity; outline: as §1
[26] = Cytotoxicity against mouse brain Primary embryonic cortical cell assessed as cell death at 10 uM incubated for 2 hrs by propidium iodide dye based spectrofluorometric analysis relative to control; assay type: toxicity; outline: as §1
[27] = Cytotoxicity against mouse brain Primary embryonic cortical cell assessed as cell death at 5 uM incubated for 4 hrs by propidium iodide dye based spectrofluorometric analysis relative to control; assay type: toxicity; outline: as §1
[28] = Cytotoxicity against mouse brain Primary embryonic cortical cell assessed as cell death at 5 uM incubated for 1 hr by propidium iodide dye based spectrofluorometric analysis relative to control; assay type: toxicity; outline: as §1
[29] = Cytotoxicity against mouse brain Primary embryonic cortical cell assessed as cell death at 30 uM incubated for 1 hr by propidium iodide dye based spectrofluorometric analysis relative to control; assay type: toxicity; outline: as §1
[30] = Cytotoxicity against mouse brain Primary embryonic cortical cell assessed as cell death at 30 uM incubated for 2 hrs by propidium iodide dye based spectrofluorometric analysis relative to control; assay type: toxicity; outline: as §1
[31] = Cytotoxicity against rat Primary cerebellar granule neuron assessed as cell viability at 10 uM relative to control; assay type: toxicity, cell-based, Cerebellar granule neurone; settings: primary cerebellar granule neurons, read-out: Activity
[32] = molecular target: Cholinesterase (Homo sapiens, UniProt P06276); assay: Inhibition of human recombinant BChE using acetylthiocholine iodide as substrate at 10 uM preincubated for 20 mins followed by substrate addition by DTNB reagent based Ellman's method relative to control
Outline: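 Human BChE activity was read by the Ellman spectrophotometric method. Results are % inhibition at a single 10 μM inhibitor concentration. Values are means of three independent experiments.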

Chain of Cholinesterase (Equus caballus, UniProt P81908) (P81908 whole entry): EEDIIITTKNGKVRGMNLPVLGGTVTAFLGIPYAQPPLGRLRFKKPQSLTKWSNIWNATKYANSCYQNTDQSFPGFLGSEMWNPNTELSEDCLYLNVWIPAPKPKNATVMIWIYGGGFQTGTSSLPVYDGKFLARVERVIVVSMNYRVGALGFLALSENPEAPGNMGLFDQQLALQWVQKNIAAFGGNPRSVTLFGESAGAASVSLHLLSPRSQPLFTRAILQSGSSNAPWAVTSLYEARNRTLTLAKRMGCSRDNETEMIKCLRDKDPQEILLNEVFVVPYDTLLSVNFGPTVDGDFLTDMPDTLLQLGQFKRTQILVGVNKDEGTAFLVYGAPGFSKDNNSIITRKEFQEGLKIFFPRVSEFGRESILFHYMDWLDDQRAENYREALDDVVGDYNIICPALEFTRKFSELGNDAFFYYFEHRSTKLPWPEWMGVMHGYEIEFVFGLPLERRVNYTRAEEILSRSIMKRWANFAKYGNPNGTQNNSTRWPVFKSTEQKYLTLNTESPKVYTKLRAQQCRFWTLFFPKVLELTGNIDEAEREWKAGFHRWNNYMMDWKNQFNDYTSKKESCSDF
Chain of Acetylcholinesterase (Electrophorus electricus, UniProt O42275) (O42275 whole entry): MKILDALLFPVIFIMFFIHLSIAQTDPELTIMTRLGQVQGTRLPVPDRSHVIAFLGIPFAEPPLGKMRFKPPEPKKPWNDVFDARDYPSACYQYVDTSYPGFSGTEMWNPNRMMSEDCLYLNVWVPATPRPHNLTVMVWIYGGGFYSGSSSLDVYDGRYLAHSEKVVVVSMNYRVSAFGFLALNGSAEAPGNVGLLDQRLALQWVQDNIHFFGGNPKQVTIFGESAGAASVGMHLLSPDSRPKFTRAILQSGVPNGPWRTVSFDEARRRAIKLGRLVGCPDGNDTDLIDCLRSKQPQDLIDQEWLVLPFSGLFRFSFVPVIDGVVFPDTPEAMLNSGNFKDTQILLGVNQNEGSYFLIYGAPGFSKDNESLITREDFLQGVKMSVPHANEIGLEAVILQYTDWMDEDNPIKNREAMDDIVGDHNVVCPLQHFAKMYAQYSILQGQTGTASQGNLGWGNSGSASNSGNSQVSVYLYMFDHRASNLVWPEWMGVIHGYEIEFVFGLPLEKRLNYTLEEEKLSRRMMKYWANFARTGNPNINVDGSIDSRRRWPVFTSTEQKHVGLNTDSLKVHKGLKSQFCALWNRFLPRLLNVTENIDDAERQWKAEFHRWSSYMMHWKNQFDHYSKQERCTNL
Chain of Cholinesterase (Homo sapiens, UniProt P06276) (P06276 whole entry): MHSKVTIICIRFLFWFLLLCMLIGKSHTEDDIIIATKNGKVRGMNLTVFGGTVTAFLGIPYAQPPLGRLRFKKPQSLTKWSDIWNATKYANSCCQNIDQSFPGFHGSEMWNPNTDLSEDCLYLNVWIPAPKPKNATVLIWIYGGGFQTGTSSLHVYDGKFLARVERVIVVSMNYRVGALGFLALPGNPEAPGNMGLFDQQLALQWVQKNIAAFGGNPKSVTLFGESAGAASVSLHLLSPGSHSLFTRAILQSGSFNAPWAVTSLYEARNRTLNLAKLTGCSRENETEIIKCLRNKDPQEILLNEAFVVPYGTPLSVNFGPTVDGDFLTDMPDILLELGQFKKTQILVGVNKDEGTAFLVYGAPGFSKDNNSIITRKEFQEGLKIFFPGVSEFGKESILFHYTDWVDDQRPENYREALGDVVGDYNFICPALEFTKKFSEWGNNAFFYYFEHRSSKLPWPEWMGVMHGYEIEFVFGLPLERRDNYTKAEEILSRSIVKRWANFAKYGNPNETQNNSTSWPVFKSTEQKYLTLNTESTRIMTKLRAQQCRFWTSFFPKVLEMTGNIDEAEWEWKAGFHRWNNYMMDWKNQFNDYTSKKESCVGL
Chain of Acetylcholinesterase (Homo sapiens, UniProt P22303) (P22303 whole entry): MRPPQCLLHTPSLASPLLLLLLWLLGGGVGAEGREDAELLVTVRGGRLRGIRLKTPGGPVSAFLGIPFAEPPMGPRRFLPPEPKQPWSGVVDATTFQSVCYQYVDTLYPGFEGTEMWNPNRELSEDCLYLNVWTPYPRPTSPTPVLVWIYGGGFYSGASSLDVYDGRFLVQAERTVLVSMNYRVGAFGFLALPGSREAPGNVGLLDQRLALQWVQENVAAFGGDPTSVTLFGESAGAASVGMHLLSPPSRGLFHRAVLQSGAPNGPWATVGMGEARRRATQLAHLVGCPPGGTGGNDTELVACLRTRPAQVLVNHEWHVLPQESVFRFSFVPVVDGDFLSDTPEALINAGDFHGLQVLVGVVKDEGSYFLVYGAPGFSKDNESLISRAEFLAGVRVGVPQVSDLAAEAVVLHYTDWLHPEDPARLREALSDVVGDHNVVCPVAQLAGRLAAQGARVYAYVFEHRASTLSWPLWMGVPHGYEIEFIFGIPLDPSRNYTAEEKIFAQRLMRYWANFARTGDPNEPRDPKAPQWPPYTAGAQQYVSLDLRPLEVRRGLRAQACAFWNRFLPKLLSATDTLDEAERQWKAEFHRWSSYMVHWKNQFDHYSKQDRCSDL
Chain of Microtubule-associated protein tau (P10636 whole entry): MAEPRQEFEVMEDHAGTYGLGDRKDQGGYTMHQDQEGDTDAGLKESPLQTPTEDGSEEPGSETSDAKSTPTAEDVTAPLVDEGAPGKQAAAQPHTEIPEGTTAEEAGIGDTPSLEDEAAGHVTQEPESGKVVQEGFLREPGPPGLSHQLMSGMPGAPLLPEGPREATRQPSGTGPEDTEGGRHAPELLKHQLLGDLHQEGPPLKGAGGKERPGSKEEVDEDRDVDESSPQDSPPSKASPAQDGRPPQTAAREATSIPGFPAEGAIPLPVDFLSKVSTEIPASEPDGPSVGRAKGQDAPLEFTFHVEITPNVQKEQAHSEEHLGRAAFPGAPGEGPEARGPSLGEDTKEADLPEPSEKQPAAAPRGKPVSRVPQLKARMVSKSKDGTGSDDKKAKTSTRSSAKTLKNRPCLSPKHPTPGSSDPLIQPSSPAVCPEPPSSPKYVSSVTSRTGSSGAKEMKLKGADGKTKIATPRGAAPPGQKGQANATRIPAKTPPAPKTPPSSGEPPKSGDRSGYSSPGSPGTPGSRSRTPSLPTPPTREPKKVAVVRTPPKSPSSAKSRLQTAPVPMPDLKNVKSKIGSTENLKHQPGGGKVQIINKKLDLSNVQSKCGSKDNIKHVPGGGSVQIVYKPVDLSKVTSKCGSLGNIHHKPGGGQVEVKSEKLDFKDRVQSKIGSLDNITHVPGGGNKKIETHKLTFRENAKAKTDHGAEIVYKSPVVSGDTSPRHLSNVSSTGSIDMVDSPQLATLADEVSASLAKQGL

## COc1ccc2sc3c(C)ccc(NCCC4CCN(C)CC4)c3c(=O)c2c1
[1]
  Activity: Active
[2]
  Activity: 7.6%
[3]
  Activity: 76.2%
[4]
  Activity: 8.5%
[5]
  IC50: 0.96 µM
[6]
  Activity: 16.7%
[7]
  Activity: 60.4%
[8]
  Activity: 29.9%
[9]
  IC50: 1.8 µM
[10]
  Activity: 92.4%
[11]
  IC50: 16.1 µM
[12]
  Activity: 54.7%
[13]
  Activity: 17.4%
[14]
  Activity: 81.5%
[15]
  Activity: 54.4%
[16]
  Activity: 86.1%
[17]
  Activity: 2.9%
[18]
  Activity: 61.9%
[19]
  Activity: 89.4%
[20]
  Activity: 41.4%
[21]
  IC50: 4.4 µM
[22]
  Activity: 77.8%
[23]
  Activity: 85.7%
[24]
  Activity: 55.7%
[25]
  Activity: 32.6%
[26]
  Activity: 43.5%
[27]
  Activity: 25.8%
[28]
  Activity: 1.6%
[29]
  Activity: 28.5%
[30]
  Activity: 46.5%
[31]
  viability at 10 µM: 30%
[32]
  inhibition: 16%
